The source of these data is ChEMBL document CHEMBL2321849, “Discovery and structure-activity relationships of small molecules that block the human immunoglobulin G-human neonatal Fc receptor (hIgG-hFcRn) protein-protein interaction” (Bioorg Med Chem Lett, 2013).

A short description of this assay: Inhibition of human IgG-FcRn interaction by competition ELISA. In short, it runs like this: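 Competition ELISA: test compounds at various concentrations mixed with 3 nM human IgG, then incubated on plates coated with soluble human FcRn. Inhibition of hIgG binding to shFcRn measured; IC50 reported in µM.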
Usually IC50 stands for the concentration that gives 50% inhibition. As for `COc1cccc(CNC(=O)C(C#N)c2nc3ccccc3nc2NC2CCCCCC2)c1` (stereo not given), the IC50 was > 500 µM.

Molecule `N#CC(C(=O)NCc1cccc(OCCN2CCOCC2)c1)c1nc2ccccc2nc1N1CCCCCC1` (stereo not given) yielded a half-inhibitory concentration (IC50) of 400 µM.

Regarding `N#CC(C(=O)NCC1CCCCC1)c1nc2ccccc2nc1N1CCCCCC1` (stereo not given), the IC50 was > 500 µM.

The molecule `COc1ccc(CCNC(=O)C(C#N)c2nc3ccccc3nc2N2CCCCCC2)cc1` (stereo not given) came in with an IC50 of 120 µM.

`COc1cccc(CNC(=O)C(C#N)c2nc3ccccc3nc2N2CCCCCC2)c1` (stereo not given) displayed an IC50 of 10 µM.

On to `COc1cccc(CNC(=O)C(C#N)c2nc3ccccc3nc2N2CCCN(C(C)=O)CC2)c1` (stereo not given), for which the IC50 is > 500 µM.

For `CN(C)c1ccc(CNC(=O)C(C#N)c2nc3ccccc3nc2N2CCCCCC2)cc1` (stereo not given), the IC50 was > 500 µM.

As for `N#CC(C(=O)NCc1ccc(OCCN2CCOCC2)cc1)c1nc2ccccc2nc1N1CCCCCC1` (stereo not given), the IC50 is > 500 µM.

In turn, `COc1ccc(C(CN2CCOCC2)NC(=O)C(C#N)c2nc3ccccc3nc2N2CCCCCC2)cc1` (stereo not given) came in with a half-maximal inhibitory concentration (IC50) of 2 µM.

The molecule `N#CC(C(=O)NCc1cccc(-c2nccs2)c1)c1nc2ccccc2nc1N1CCCCCC1` (stereo not given) gave an IC50 of 40 µM.

For the molecule `COc1cccc(CNC(=O)C(C#N)c2nc3ccccc3nc2N2CCCN(CCO)CC2)c1` (stereo not given), the IC50 is > 500 µM.

Regarding `COc1cccc(CNC(=O)C(C#N)c2nc3ccccc3nc2Sc2ccccc2)c1` (stereo not given), the half-maximal inhibitory concentration (IC50) is > 500 µM.

`COc1ccccc1CNC(=O)C(C#N)c1nc2ccccc2nc1N1CCCCCC1` (stereo not given) showed a concentration for half-maximal inhibition (IC50) of 150 µM.

As to `COc1cccc(CNC(=O)C(C#N)c2nc3ccccc3nc2N2CCCN(C(=O)OCc3ccccc3)CC2)c1` (stereo not given), the half-inhibitory concentration (IC50) was > 500 µM.

Regarding `COc1cccc(CNC(=O)C(C#N)c2nc3ccccc3nc2N2CCCCC2)c1` (stereo not given), the half-inhibitory concentration (IC50) is > 500 µM.

The molecule `COc1cccc(CNC(=O)C(C#N)c2nc3ccc(C(=O)NCCCN(C)C)cc3nc2N2CCCCCC2)c1` (stereo not given) yielded a half-maximal inhibitory concentration (IC50) of 400 µM.

In the case of `COc1cccc(CNC(=O)C(C#N)c2nc3ccccc3nc2N2CCOCC2)c1` (stereo not given), the IC50 was > 500 µM.

As for `N#CC(C(=O)NCc1cccc(Cl)c1)c1nc2ccccc2nc1N1CCCCCC1` (stereo not given), the IC50 was 100 µM.

Turning to `N#CC(C(=O)NCc1ccccn1)c1nc2ccccc2nc1N1CCCCCC1` (stereo not given), the half-inhibitory concentration (IC50) is > 1000 µM.

On to `COc1cccc(CNC(=O)C(C#N)c2nc3ccc(C(=O)NCCc4cccnc4)cc3nc2N2CCCCCC2)c1` (stereo not given), for which the IC50 was > 500 µM.

`COc1ccc([C@H](C)NC(=O)C(C#N)c2nc3ccccc3nc2N2CCCCCC2)cc1` (stereo not given in full): the concentration for half-maximal inhibition (IC50) was 40 µM. This lies in the double-digit micromolar range.

Regarding `COc1cccc(CNC(=O)C(C#N)c2nc3ccccc3nc2NCc2ccccc2)c1` (stereo not given), the IC50 was > 500 µM.

With `N#CC(C(=O)NCc1cccs1)c1nc2ccccc2nc1N1CCCCCC1` (stereo not given), the IC50 was > 1000 µM.

`N#CC(C(=O)NCc1cccc(OC(F)(F)F)c1)c1nc2ccccc2nc1N1CCCCCC1` (stereo not given): the IC50 is 80 µM.

Take `COc1cccc(CNC(=O)C(C#N)c2nc3ccccc3nc2N2CCCOCC2)c1` (stereo not given): the half-maximal inhibitory concentration (IC50) was > 500 µM.

Turning to `COc1cccc(CNC(=O)C(C#N)c2nc3ccccc3nc2N2CCCN(C)CC2)c1` (stereo not given), the half-inhibitory concentration (IC50) was > 500 µM.

In the case of `N#CC(C(=O)NCc1cccnc1)c1nc2ccccc2nc1N1CCCCCC1` (stereo not given), the IC50 was > 1000 µM.

As for `COc1cccc(CNC(=O)C(C#N)c2nc3cc(OC)ccc3nc2N2CCCCCC2)c1` (stereo not given), the half-inhibitory concentration (IC50) is > 500 µM.

For the molecule `COc1cccc(CCNC(=O)C(C#N)c2nc3ccccc3nc2N2CCCCCC2)c1` (stereo not given), the concentration for half-maximal inhibition (IC50) came out at 100 µM.

Turning to `COc1ccc([C@@H](C)NC(=O)C(C#N)c2nc3ccccc3nc2N2CCCCCC2)cc1` (stereo not given in full), the IC50 stood at 40 µM. This IC50 lies about 2.5-fold lower than the previous one.

On to `N#CC(C(=O)NCc1ccccc1)c1nc2ccccc2nc1N1CCCCCC1` (stereo not given), for which the IC50 is > 500 µM.

For `COCCNC(=O)C(C#N)c1nc2ccccc2nc1N1CCCCCC1` (stereo not given), the IC50 was found to be 120 µM.

`COc1ccc(CNC(=O)C(C#N)c2nc3ccccc3nc2N2CCCCCC2)cc1OC` (stereo not given) showed a half-maximal inhibitory concentration (IC50) of 250 µM.

Take `COc1cccc(CNC(=O)C(C#N)c2nc3ccccc3nc2N2CCCNCC2)c1` (stereo not given): the IC50 is > 500 µM.

On to `COc1cccc(CNC(=O)C(C#N)c2nc3ccccc3nc2NC2CC3CCC2C3)c1` (stereo not given), for which the IC50 was > 500 µM.

On to `COc1cccc(CNC(=O)C(C#N)c2nc3ccc(C(=O)NCc4cccnc4)cc3nc2N2CCCCCC2)c1` (stereo not given), for which the concentration for half-maximal inhibition (IC50) was > 500 µM.

For `COc1cccc(CNC(=O)C(C#N)c2nc3ccc(C(=O)Nc4ccccc4)cc3nc2N2CCCCCC2)c1` (stereo not given), the IC50 is > 500 µM.

In the case of `COc1ccc(CNC(=O)C(C#N)c2nc3ccccc3nc2N2CCCCCC2)cc1` (stereo not given), the half-maximal inhibitory concentration (IC50) stood at 50 µM.

Regarding `COCCCNC(=O)C(C#N)c1nc2ccccc2nc1N1CCCCCC1` (stereo not given), the concentration for half-maximal inhibition (IC50) was > 150 µM.

Take `N#CC(C(=O)NCc1ccco1)c1nc2ccccc2nc1N1CCCCCC1` (stereo not given): the IC50 was > 1000 µM.

In turn, `COc1cccc(CNC(=O)C(C#N)c2nc3ccc(C#N)cc3nc2N2CCCCCC2)c1` (stereo not given) gave a half-inhibitory concentration (IC50) of 100 µM.

Take `COc1cccc(CNC(=O)C(C#N)c2nc3ccccc3nc2N2CCN(C)CC2)c1` (stereo not given): the IC50 is > 500 µM.

Regarding `COc1cccc(CNC(=O)C(C#N)c2nc3ccc([N+](=O)[O-])cc3nc2N2CCCCCC2)c1` (stereo not given), the IC50 turned out to be 500 µM.

The molecule `COc1cccc(CNC(=O)C(C#N)c2nc3cc(Cl)c(Cl)cc3nc2N2CCCCCC2)c1` (stereo not given) returned a 50% inhibitory concentration (IC50) of 30 µM.

For `N#Cc1ccc(CNC(=O)C(C#N)c2nc3ccccc3nc2N2CCCCCC2)cc1` (stereo not given), the IC50 is 40 µM.

`N#CC(C(=O)NCc1cccc(F)c1)c1nc2ccccc2nc1N1CCCCCC1` (stereo not given): the IC50 came to 150 µM.

Molecule `COc1cccc(CNC(=O)C(C#N)c2nc3ccccc3nc2N2CCCCCCC2)c1` (stereo not given) showed an IC50 of 6 µM.

In the case of `COc1cccc(CNC(=O)C(C#N)c2nc3ccccc3nc2Nc2ccccc2)c1` (stereo not given), the IC50 is > 500 µM.

With `CN(C)CCCOc1cccc(CNC(=O)C(C#N)c2nc3ccccc3nc2N2CCCCCC2)c1` (stereo not given), the half-inhibitory concentration (IC50) is 200 µM.

For the molecule `COc1cccc(CNC(=O)C(C#N)c2nc3ccccc3nc2N2CCCC3CCCCC32)c1` (stereo not given), the half-inhibitory concentration (IC50) was > 500 µM.

As to `Cc1cncc(Oc2cccc(CNC(=O)C(C#N)c3nc4ccccc4nc3N3CCCCCC3)c2)n1` (stereo not given), the 50% inhibitory concentration (IC50) stood at 200 µM.

For `C=CCCNC(=O)C(C#N)c1nc2ccccc2nc1N1CCCCCC1` (stereo not given), the IC50 is > 250 µM.

For `CCCCNC(=O)C(C#N)c1nc2ccccc2nc1N1CCCCCC1` (stereo not given), the IC50 was > 500 µM.

As for `N#CC(C(=O)NCc1ccc(O)cc1)c1nc2ccccc2nc1N1CCCCCC1` (stereo not given), the 50% inhibitory concentration (IC50) is > 500 µM.

For the molecule `N#CC(C(=O)NCCc1ccc(N)cc1)c1nc2ccccc2nc1N1CCCCCC1` (stereo not given), the IC50 is > 500 µM.
